According to ChEMBL document CHEMBL1154385, “(4-Piperidinyl)-piperazine: a new platform for acetyl-CoA carboxylase inhibitors” (Bioorg Med Chem Lett, 2009):

Columns and labels:
HepG2 [1] = assay: Induction of fatty acid oxidation in human HepG2 cells after 48 hrs; format: functional, cell-based
In short: (§1)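 HepG2 cells. Fatty acid synthesis read as decreased [¹⁴C] acetate incorporation into cellular lipids, reported as IC₅₀. Fatty acid oxidation read as T₂O generated in the culture medium, reported as EC₅₀.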

Acetyl-CoA carboxylase = Acetyl-CoA carboxylase (Homo sapiens, UniProt Q13085+O00763); assay: Inhibition of partially purified human liver ACC1/2
HepG2 [2] = assay: Inhibition of fatty acid synthesis in human HepG2 cells after 48 hrs; format: functional, cell-based; settings: for IC50: Homo sapiens, HepG2, 48 h; in short: as §1
Acetyl-CoA carboxylase 1 = Acetyl-CoA carboxylase 1 (Homo sapiens, UniProt Q13085); assay: Inhibition of human recombinant ACC1
In short: (§2)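 Recombinant human ACC1 and ACC2 enzymes; activity read as inhibition of malonyl-CoA synthesis.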

Acetyl-CoA carboxylase 2 = Acetyl-CoA carboxylase 2 (Homo sapiens, UniProt O00763); assay: Inhibition of human recombinant ACC2; in short: as §2
Sequence of Acetyl-CoA carboxylase 2 (O00763 whole entry): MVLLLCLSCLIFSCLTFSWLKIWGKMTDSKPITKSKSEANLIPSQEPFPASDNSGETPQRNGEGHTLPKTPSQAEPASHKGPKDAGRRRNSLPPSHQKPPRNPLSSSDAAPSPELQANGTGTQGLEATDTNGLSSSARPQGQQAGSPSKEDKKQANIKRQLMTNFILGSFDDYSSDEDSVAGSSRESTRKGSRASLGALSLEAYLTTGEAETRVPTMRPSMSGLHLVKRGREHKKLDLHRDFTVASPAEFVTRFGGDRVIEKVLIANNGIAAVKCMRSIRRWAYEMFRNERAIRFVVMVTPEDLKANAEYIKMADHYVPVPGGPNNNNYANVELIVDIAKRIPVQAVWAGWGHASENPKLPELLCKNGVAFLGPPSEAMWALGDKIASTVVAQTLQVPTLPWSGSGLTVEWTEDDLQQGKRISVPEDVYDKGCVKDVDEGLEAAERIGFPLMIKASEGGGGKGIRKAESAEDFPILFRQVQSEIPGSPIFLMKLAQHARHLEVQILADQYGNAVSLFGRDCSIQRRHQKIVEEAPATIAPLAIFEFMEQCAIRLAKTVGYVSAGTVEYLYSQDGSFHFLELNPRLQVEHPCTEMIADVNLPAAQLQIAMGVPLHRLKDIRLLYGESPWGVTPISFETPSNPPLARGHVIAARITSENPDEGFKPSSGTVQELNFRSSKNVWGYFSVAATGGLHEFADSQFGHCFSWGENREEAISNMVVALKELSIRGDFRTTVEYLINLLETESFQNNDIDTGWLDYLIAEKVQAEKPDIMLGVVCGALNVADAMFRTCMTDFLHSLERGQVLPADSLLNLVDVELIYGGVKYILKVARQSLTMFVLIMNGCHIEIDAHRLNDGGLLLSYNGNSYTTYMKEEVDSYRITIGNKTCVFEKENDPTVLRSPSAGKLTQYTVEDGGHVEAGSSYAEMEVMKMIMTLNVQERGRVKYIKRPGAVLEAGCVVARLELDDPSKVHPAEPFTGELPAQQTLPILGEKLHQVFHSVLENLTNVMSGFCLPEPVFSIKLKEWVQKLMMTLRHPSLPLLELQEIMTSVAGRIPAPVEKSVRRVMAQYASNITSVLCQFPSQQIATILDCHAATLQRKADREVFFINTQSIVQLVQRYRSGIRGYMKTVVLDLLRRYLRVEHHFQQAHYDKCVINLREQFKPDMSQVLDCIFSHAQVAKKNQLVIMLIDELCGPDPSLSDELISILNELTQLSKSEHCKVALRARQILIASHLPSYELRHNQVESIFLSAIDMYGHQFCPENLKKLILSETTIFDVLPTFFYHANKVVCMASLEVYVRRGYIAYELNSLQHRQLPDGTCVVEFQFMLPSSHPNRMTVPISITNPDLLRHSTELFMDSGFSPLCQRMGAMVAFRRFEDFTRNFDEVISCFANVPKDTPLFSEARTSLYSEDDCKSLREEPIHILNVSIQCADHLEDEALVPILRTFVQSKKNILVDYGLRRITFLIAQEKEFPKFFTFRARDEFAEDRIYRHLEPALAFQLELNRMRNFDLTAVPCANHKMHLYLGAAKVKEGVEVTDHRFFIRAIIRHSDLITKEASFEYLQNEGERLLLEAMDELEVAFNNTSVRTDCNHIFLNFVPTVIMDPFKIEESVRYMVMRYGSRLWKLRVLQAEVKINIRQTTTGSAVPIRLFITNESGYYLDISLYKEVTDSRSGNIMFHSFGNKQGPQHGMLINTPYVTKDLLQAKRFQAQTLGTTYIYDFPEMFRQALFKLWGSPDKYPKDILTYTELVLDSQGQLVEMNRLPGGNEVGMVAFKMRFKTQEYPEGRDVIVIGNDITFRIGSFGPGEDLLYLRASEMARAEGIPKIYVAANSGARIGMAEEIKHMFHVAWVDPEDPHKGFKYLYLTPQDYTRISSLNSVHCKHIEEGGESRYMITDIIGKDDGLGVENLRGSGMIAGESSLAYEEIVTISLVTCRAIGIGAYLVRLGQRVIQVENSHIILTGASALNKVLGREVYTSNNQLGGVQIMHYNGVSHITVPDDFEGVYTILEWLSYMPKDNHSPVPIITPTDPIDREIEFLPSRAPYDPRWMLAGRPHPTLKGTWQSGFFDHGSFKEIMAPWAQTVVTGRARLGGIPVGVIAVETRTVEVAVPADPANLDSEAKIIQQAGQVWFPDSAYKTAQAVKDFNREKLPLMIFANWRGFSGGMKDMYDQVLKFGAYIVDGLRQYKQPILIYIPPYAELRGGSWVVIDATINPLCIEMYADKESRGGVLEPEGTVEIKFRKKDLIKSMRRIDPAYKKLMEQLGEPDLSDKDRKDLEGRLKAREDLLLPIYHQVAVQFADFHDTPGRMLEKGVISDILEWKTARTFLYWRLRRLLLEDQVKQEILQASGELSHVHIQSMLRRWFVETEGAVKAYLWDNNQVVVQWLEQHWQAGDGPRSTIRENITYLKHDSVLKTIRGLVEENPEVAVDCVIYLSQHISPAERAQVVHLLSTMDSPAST

[3] = Metabolic stability in human liver microsome assessed as drug remaining at 5 uM after 15 mins; format: ADME; settings: liver microsomes, read-out: Activity
In short: (§3)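 Compound at 5 µM incubated at 37 °C for 15 min with 1 mg/mL human or rat liver microsomes. Cofactors: 1.5 mM glucose-6-phosphate, 0.16 mM NADP, 1 U/mL glucose-6-phosphate dehydrogenase. Medium: 250 mM phosphate buffer, 2.4 mM MgCl₂, 69 mM KCl. Compound measured by LC–MS/MS at 0 and 15 min; % remaining reported.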

[4] = Metabolic stability in rat liver microsome assessed as drug remaining at 5 uM after 15 mins; format: ADME; settings: liver microsomes, read-out: Activity; in short: as §3
[5] = AUC in Sprague-Dawley rat at 10 mg/kg, po; format: ADME, organism-based; set-up: dose 10 mg/kg, route oral; settings: plasma
In short: (§4)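 Male Sprague-Dawley rats given a single oral dose of 10 mg/kg; plasma exposure parameters taken from the plasma profile.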

[6] = Tmax in Sprague-Dawley rat at 10 mg/kg, po; format: ADME, organism-based; set-up: dose 10 mg/kg, route oral; settings: in vivo; in short: as §4
[7] = Cmax in Sprague-Dawley rat at 10 mg/kg, po; format: ADME, organism-based; set-up: dose 10 mg/kg, route oral; settings: in vivo; in short: as §4

| SMILES | IC50 (Acetyl-CoA carboxylase) | other results |
| --- | --- | --- |
| CC(=O)N1CCC(C(=O)N2CCC(N3CCN(C(=O)c4cc(-c5cccc(C(N)=O)c5)nc(-c5cccc(C(N)=O)c5)c4)CC3)CC2)CC1 | 73 nM | Activity (HepG2 [1]): 94% |
| CC(=O)N1CCC(C(=O)N2CCC(N3CCN(C(=O)c4cc(-c5cccc(F)c5)nc(-c5cccc(F)c5)c4)CC3)CC2)CC1 | 131 nM | – |
| NC(=O)N1CCC(C(=O)N2CCC(N3CCN(C(=O)c4cc(-c5ccccc5)nc(-c5ccccc5)c4)CC3)CC2)CC1 | 151 nM | – |
| CC(=O)N1CCC(C(=O)N2CCC(N3CCN(C(=O)c4cc(-c5ccccc5)nc(-c5ccc(F)cc5)c4)CC3)CC2)CC1 | 184 nM | – |
| CS(=O)(=O)N1CCC(C(=O)N2CCC(N3CCN(C(=O)c4cc(-c5ccccc5)nc(-c5ccccc5)c4)CC3)CC2)CC1 | 248 nM | – |
| COC(=O)N1CCC(C(=O)N2CCC(N3CCN(C(=O)c4cc(-c5ccccc5)nc(-c5ccccc5)c4)CC3)CC2)CC1 | 102 nM | – |
| O=C(c1ccccc1)N1CCC(C(=O)N2CCC(N3CCN(C(=O)c4cc(-c5ccccc5)nc(-c5ccccc5)c4)CC3)CC2)CC1 | 290 nM | – |
| CO[C@H]1CC[C@H](C(=O)N2CCC(N3CCN(C(=O)c4cc(-c5ccccc5)nc(-c5ccccc5)c4)CC3)CC2)CC1 | 155 nM | – |
| CNC(=O)N1CCC(C(=O)N2CCC(N3CCN(C(=O)c4cc(-c5ccccc5)nc(-c5ccccc5)c4)CC3)CC2)CC1 | 95 nM | – |
| CC(=O)N1CCC(C(=O)N2CCC(N3CCN(C(=O)c4cc(-c5ccc(O)cc5)nc(-c5ccc(O)cc5)c4)CC3)CC2)CC1 | 52 nM | Activity (HepG2 [1]): 123%; inhibition (INH) (HepG2 [2]): 29% |
| COCC(=O)N1CCC(C(=O)N2CCC(N3CCN(C(=O)c4cc(-c5ccccc5)nc(-c5ccccc5)c4)CC3)CC2)CC1 | 169 nM | – |
| COc1ccc(-c2cc(C(=O)N3CCN(C4CCN(C(=O)C5CCN(C(C)=O)CC5)CC4)CC3)cc(-c3ccc(OC)cc3)n2)cc1 | 68 nM | Activity (HepG2 [1]): 167%; inhibition (INH) (HepG2 [2]): 77% |
| CC(=O)N1CCC(C(=O)N2CCC(N3CCN(C(=O)c4cc(-c5ccccc5)nc(-c5ccccc5)c4)CC3)CC2)CC1 | 126 nM | Activity (HepG2 [1]): 148%; inhibition (INH) (HepG2 [2]): 72% |
| CCC(=O)N1CCC(C(=O)N2CCC(N3CCN(C(=O)c4cc(-c5ccccc5)nc(-c5ccccc5)c4)CC3)CC2)CC1 | 115 nM | – |
| CC(C)OC(=O)N1CCC(C(=O)N2CCC(N3CCN(C(=O)c4cc(-c5ccccc5)nc(-c5ccccc5)c4)CC3)CC2)CC1 | 411 nM | – |
| CN(C)C(=O)N1CCC(C(=O)N2CCC(N3CCN(C(=O)c4cc(-c5ccccc5)nc(-c5ccccc5)c4)CC3)CC2)CC1 | 169 nM | – |
| CC(=O)N1CCC(C(=O)N2CCC(N3CCN(C(=O)c4cc(-c5ccc(C)cc5)nc(-c5ccc(C)cc5)c4)CC3)CC2)CC1 | 76 nM | Activity (HepG2 [1]): 176%; EC50 (HepG2 [1]; Homo sapiens, HepG2, 48 h): 580 nM; inhibition (INH) (HepG2 [2]): 77%; IC50 (HepG2 [2]): 340 nM; IC50 (Acetyl-CoA carboxylase 1): 101 nM; remaining at 0.25 h, 5 µM [4]: 96%; AUC [5]: 1000 ng·h/mL; IC50 (Acetyl-CoA carboxylase 2): 23 nM; Tmax [6]: 4 h; remaining at 0.25 h, 5 µM [3]: 87%; Cmax [7]: 107 ng/mL |
| CC(=O)N1CCC(C(=O)N2CCC(N3CCN(C(=O)c4cc(-c5ccc(CO)cc5)nc(-c5ccc(CO)cc5)c4)CC3)CC2)CC1 | 32 nM | Activity (HepG2 [1]): 120% |
| CC(=O)N1CCC(C(=O)N2CCC(N3CCN(C(=O)c4cc(-c5ccc(C(N)=O)cc5)nc(-c5ccc(C(N)=O)cc5)c4)CC3)CC2)CC1 | 67 nM | Activity (HepG2 [1]): 135% |
| O=C(CO)N1CCC(C(=O)N2CCC(N3CCN(C(=O)c4cc(-c5ccccc5)nc(-c5ccccc5)c4)CC3)CC2)CC1 | 102 nM | – |

Second part, led by results:

| IC50 (Acetyl-CoA carboxylase) | SMILES | other results |
| --- | --- | --- |
| 244 nM | O=C(c1cc(-c2ccccc2)nc(-c2ccccc2)c1)N1CCN(C2CCN(C(=O)C3CCCCC3)CC2)CC1 | – |
| 95 nM | O=C(c1c2ccccc2cc2ccccc12)N1CCN(C2CCN(C(=O)C3CCCC3)CC2)CC1 | – |
| 60 nM | Cc1cc(C(=O)N2CCC(N3CCN(C(=O)c4c5ccccc5cc5ccccc45)CC3)CC2)c(C)o1 | – |
| 869 nM | O=C(c1cc(-c2ccccc2)nc(-c2ccccc2)c1)N1CCN(C2CCN(C(=O)N3CCOCC3)CC2)CC1 | – |
| 157 nM | Cc1cc(C(=O)N2CCC(N3CCN(C(=O)c4cc(-c5ccccc5)nc(-c5ccccc5)c4)CC3)CC2)c(C)o1 | – |
| 91 nM | O=C(c1c2ccccc2cc2ccccc12)N1CCN(C2CCN(C(=O)C3CCCCC3)CC2)CC1 | – |
| 693 nM | O=C(c1ccccc1)N1CCC(N2CCN(C(=O)c3cc(-c4ccccc4)nc(-c4ccccc4)c3)CC2)CC1 | – |
| 434 nM | O=C(c1cc(-c2ccccc2)nc(-c2ccccc2)c1)N1CCN(C2CCN(C(=O)N3CCCCC3)CC2)CC1 | – |
| 116 nM | O=C(c1c2ccccc2cc2ccccc12)N1CCC(N2CCC[C@@H](C(=O)N3CCOCC3)C2)CC1 | IC50 (HepG2 [2]): 840 nM; IC50 (Acetyl-CoA carboxylase 1): 456 nM; IC50 (Acetyl-CoA carboxylase 2): 194 nM; remaining at 0.25 h, 5 µM [3]: 52% |
| 66 nM | O=C(c1ccccc1)N1CCC(N2CCN(C(=O)c3c4ccccc4cc4ccccc34)CC2)CC1 | – |
| 121 nM | O=C(c1c2ccccc2cc2ccccc12)N1CCN(C2CCN(C(=O)N3CCCCC3)CC2)CC1 | – |
| 2112 nM | O=C(Cc1ccccc1)N1CCC(N2CCN(C(=O)c3c4ccccc4cc4ccccc34)CC2)CC1 | – |
| 239 nM | O=C(c1c2ccccc2cc2ccccc12)N1CCN(C2CCN(C(=O)N3CCOCC3)CC2)CC1 | – |
| 161 nM | O=C(c1ccco1)N1CCC(N2CCN(C(=O)c3c4ccccc4cc4ccccc34)CC2)CC1 | – |
